Measurements as given in ChEMBL document CHEMBL4689842, “EUbOPEN Chemogenomics Library wave 1” (2021).

Test system: HEK-293T
Test: Multiplex assay against HEK293T;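 as to Population Tubulin-Different-Phenotype (%): share of the cells with healthy nuclei that show this phenotype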
Format: toxicity, cell-based
Conditions: human
Procedure, shortened: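 Per cents of healthy-nucleus cells form the tubulin, mitochondrial-mass and membrane-permeability phenotype values. Live cells were stained at seeding with Hoechst33342, BioTracker Green Microtubule Cytoskeleton Dye, MitoTracker Red and Annexin V Alexa Fluor 680. After compound addition they were imaged on a CQ1 microscope at 37°C and 5% CO2, and CellPathfinder machine-learning gating split them into Hoechst high-intensity objects or normal cells, normal cells into healthy, pyknosed or fragmented nuclei, and pyknosed cells into mitotic or apoptotic.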

[1] = 12 h, 1 µM, compound concentration 1 uM, replicate 1
[2] = 12 h, 1 µM, compound concentration 1 uM, replicate 2
[3] = 12 h, 10 µM, compound concentration 10 uM, replicate 1
[4] = 12 h, 10 µM, compound concentration 10 uM, replicate 2
[5] = 24 h, 1 µM, compound concentration 1 uM, replicate 1
[6] = 24 h, 1 µM, compound concentration 1 uM, replicate 2
[7] = 24 h, 10 µM, compound concentration 10 uM, replicate 1
[8] = 24 h, 10 µM, compound concentration 10 uM, replicate 2
[9] = 48 h, 1 µM, compound concentration 1 uM, replicate 1
[10] = 48 h, 1 µM, compound concentration 1 uM, replicate 2
[11] = 48 h, 10 µM, compound concentration 10 uM, replicate 1
[12] = 48 h, 10 µM, compound concentration 10 uM, replicate 2

Nc1ccc(C(=O)Nc2cccc(-c3nc(N4CCOCC4)c4oc5ncccc5c4n3)c2)cn1
Population Apoptotic (%) [1]: 66%
Population Fragmented Nuclei (%) [1]: 24%
Population Healthy Nuclei (%) [1]: 15%
Population Hoechst High Intensity Objects (%) [1]: 19%
Population Mitochondria Different-Phenotype (%) [1]: 94%
Population Mitotic Cells (%) [1]: 33%
Population Normal (%) [1]: 80%
Population Pyknosed Nuclei (%) [1]: 60%
Population Tubulin-Different-Phenotype (%) [1]: 94%
Population Apoptotic (%) [2]: 34%
Population Fragmented Nuclei (%) [2]: 8%
Population Healthy Nuclei (%) [2]: 10%
Population Hoechst High Intensity Objects (%) [2]: 8%
Population Mitochondria Different-Phenotype (%) [2]: 46%
Population Mitotic Cells (%) [2]: 65%
Population Normal (%) [2]: 91%
Population Pyknosed Nuclei (%) [2]: 81%
Population Tubulin-Different-Phenotype (%) [2]: 80%
Total Cell Count [2]: 149
Population Apoptotic (%) [3]: 83%
Population Fragmented Nuclei (%) [3]: 44%
Population Healthy Nuclei (%) [3]: 5%
Population Hoechst High Intensity Objects (%) [3]: 25%
Population Mitochondria Different-Phenotype (%) [3]: 100%
Population Mitotic Cells (%) [3]: 16%
Population Normal (%) [3]: 74%
Population Pyknosed Nuclei (%) [3]: 49%
Population Tubulin-Different-Phenotype (%) [3]: 76%
Total Cell Count [3]: 385
Population Apoptotic (%) [4]: 53%
Population Fragmented Nuclei (%) [4]: 15%
Population Healthy Nuclei (%) [4]: 13%
Population Hoechst High Intensity Objects (%) [4]: 8%
Population Mitochondria Different-Phenotype (%) [4]: 75%
Population Mitotic Cells (%) [4]: 46%
Population Normal (%) [4]: 91%
Population Pyknosed Nuclei (%) [4]: 70%
Population Tubulin-Different-Phenotype (%) [4]: 70%
Total Cell Count [4]: 330
Population Apoptotic (%) [5]: 64%
Population Fragmented Nuclei (%) [5]: 22%
Population Healthy Nuclei (%) [5]: 17%
Population Hoechst High Intensity Objects (%) [5]: 19%
Population Mitochondria Different-Phenotype (%) [5]: 95%
Population Mitotic Cells (%) [5]: 35%
Population Normal (%) [5]: 80%
Population Pyknosed Nuclei (%) [5]: 59%
Population Tubulin-Different-Phenotype (%) [5]: 90%
Total Cell Count [5]: 147
Population Apoptotic (%) [6]: 40%
Population Fragmented Nuclei (%) [6]: 3%
Population Healthy Nuclei (%) [6]: 37%
Population Hoechst High Intensity Objects (%) [6]: 8%
Population Mitochondria Different-Phenotype (%) [6]: 68%
Population Mitotic Cells (%) [6]: 59%
Population Normal (%) [6]: 91%
Population Pyknosed Nuclei (%) [6]: 58%
Population Tubulin-Different-Phenotype (%) [6]: 96%
Total Cell Count [6]: 171
Population Apoptotic (%) [7]: 80%
Population Fragmented Nuclei (%) [7]: 45%
Population Healthy Nuclei (%) [7]: 7%
Population Hoechst High Intensity Objects (%) [7]: 21%
Population Mitochondria Different-Phenotype (%) [7]: 100%
Population Mitotic Cells (%) [7]: 19%
Population Normal (%) [7]: 78%
Population Pyknosed Nuclei (%) [7]: 47%
Population Tubulin-Different-Phenotype (%) [7]: 79%
Total Cell Count [7]: 389
Population Apoptotic (%) [8]: 67%
Population Fragmented Nuclei (%) [8]: 15%
Population Healthy Nuclei (%) [8]: 15%
Population Hoechst High Intensity Objects (%) [8]: 8%
Population Mitochondria Different-Phenotype (%) [8]: 81%
Population Mitotic Cells (%) [8]: 32%
Population Normal (%) [8]: 91%
Population Pyknosed Nuclei (%) [8]: 69%
Population Tubulin-Different-Phenotype (%) [8]: 50%
Total Cell Count [8]: 315
Population Apoptotic (%) [9]: 67%
Population Fragmented Nuclei (%) [9]: 27%
Population Healthy Nuclei (%) [9]: 31%
Population Hoechst High Intensity Objects (%) [9]: 20%
Population Mitochondria Different-Phenotype (%) [9]: 82%
Population Mitotic Cells (%) [9]: 32%
Population Normal (%) [9]: 79%
Population Pyknosed Nuclei (%) [9]: 40%
Population Tubulin-Different-Phenotype (%) [9]: 86%
Total Cell Count [9]: 183
Population Apoptotic (%) [10]: 61%
Population Fragmented Nuclei (%) [10]: 6%
Population Healthy Nuclei (%) [10]: 55%
Population Hoechst High Intensity Objects (%) [10]: 8%
Population Mitochondria Different-Phenotype (%) [10]: 49%
Population Mitotic Cells (%) [10]: 38%
Population Normal (%) [10]: 91%
Population Pyknosed Nuclei (%) [10]: 38%
Population Tubulin-Different-Phenotype (%) [10]: 92%
Total Cell Count [10]: 187
Population Apoptotic (%) [11]: 75%
Population Fragmented Nuclei (%) [11]: 51%
Population Healthy Nuclei (%) [11]: 10%
Population Hoechst High Intensity Objects (%) [11]: 28%
Population Mitochondria Different-Phenotype (%) [11]: 97%
Population Mitotic Cells (%) [11]: 24%
Population Normal (%) [11]: 71%
Population Pyknosed Nuclei (%) [11]: 38%
Population Tubulin-Different-Phenotype (%) [11]: 60%
Total Cell Count [11]: 484
Population Apoptotic (%) [12]: 73%
Population Fragmented Nuclei (%) [12]: 17%
Population Healthy Nuclei (%) [12]: 18%
Population Hoechst High Intensity Objects (%) [12]: 8%
Population Mitochondria Different-Phenotype (%) [12]: 84%
Population Mitotic Cells (%) [12]: 26%
Population Normal (%) [12]: 91%
Population Pyknosed Nuclei (%) [12]: 64%
Population Tubulin-Different-Phenotype (%) [12]: 55%
Total Cell Count [12]: 304
